Reference: ChEMBL document CHEMBL1158033, “C-26 and C-30 apocarotenoids from seeds of Ditaxis heterantha with antioxidant activity and protection against DNA oxidative damage” (J Nat Prod, 2006)

Experiments:
[1] = Antiradical activity assessed as DPPH radical scavenging activity at 1500 uM by spectrophotometry relative to control; type: physicochemical
Procedure, shortened: (§1)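 Sample (150–1500 μM; MeOH, or Et2O for lycopene, β-carotene, astaxanthin) added to 150 μM DPPH in MeOH and kept in the dark at ~20 °C for 60 min. Absorbance read at 520 nm. Activity = 100 × (1 − Asample/Acontrol), with control lacking sample. Triplicates; Tukey's test and Pearson correlation.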

[2] = Antiradical activity assessed as DPPH radical scavenging activity at 1050 uM by spectrophotometry relative to control; type: physicochemical; procedure, shortened: as §1
[3] = Antigenotoxic activity against H2O2-induced oxidative DNA damage in rat lymphocyte assessed as tail length at 500 uM by comet assay; type: functional
Procedure, shortened: (§2)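 Rat peripheral blood mononuclear cells isolated on Histopaque 1077, 1×10^7 cells/mL in cold PBS pH 7.4, viability >90% by trypan blue. Cells preincubated with sample in DMSO (5%) at 37 °C for 30 min, then H2O2 1 mM final, 37 °C for 10 min. Alkaline comet assay, ethidium bromide stain, image analysis of 50 cells, 400×. Mean ± SE of four values, one-way ANOVA.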

[4] = Antigenotoxic activity against H2O2-induced oxidative DNA damage in rat lymphocyte assessed as tail length at 1000 uM by comet assay; type: functional; procedure, shortened: as §2
Lymphocyte = experiment: Antigenotoxic activity against H2O2-induced oxidative DNA damage in rat lymphocyte assessed as cauda tail moment at 1000 uM by comet assay; type: functional; procedure, shortened: as §2
[5] = Antigenotoxic activity against H2O2-induced oxidative DNA damage in rat lymphocyte assessed as olive tail moment at 1000 uM by comet assay; type: functional; procedure, shortened: as §2
[6] = Antigenotoxic activity against H2O2-induced oxidative DNA damage in rat lymphocyte assessed as olive tail moment at 500 uM by comet assay; type: functional; procedure, shortened: as §2
[7] = Antigenotoxic activity against H2O2-induced oxidative DNA damage in rat lymphocyte assessed as cauda tail moment at 500 uM by comet assay; type: functional; procedure, shortened: as §2
[8] = Antiradical activity assessed as DPPH radical scavenging activity at 150 uM by spectrophotometry relative to control; type: physicochemical; procedure, shortened: as §1
[9] = Antiradical activity assessed as DPPH radical scavenging activity at 750 uM by spectrophotometry relative to control; type: physicochemical; procedure, shortened: as §1

| SMILES | Activity [1] | Activity [2] | Activity [8] | Activity [9] | Activity [3] | Activity [4] | Activity (Lymphocyte) | Activity [5] | Activity [6] | Activity [7] |
| --- | --- | --- | --- | --- | --- | --- | --- | --- | --- | --- |
| CC1=C(/C=C/C(C)=C/C=C/C(C)=C/C=C/C=C(C)/C=C/C=C(C)/C=C/C2=C(C)C(=O)[C@@H](O)CC2(C)C)C(C)(C)C[C@H](O)C1=O [ASTAXANTHIN] | 52% | Active |  |  |  |  |  |  |  |  |
| CC1=C(/C=C/C(C)=C/C=C/C(C)=C/C=C/C=C(C)/C=C/C=C(C)/C=C/C2=C(C)CCCC2(C)C)C(C)(C)CCC1 [BETA CAROTENE] | 36% | Active |  |  |  |  |  |  |  |  |
| CC(C)=CCC/C(C)=C/C=C/C(C)=C/C=C/C(C)=C/C=C/C=C(C)/C=C/C=C(C)/C=C/C=C(\C)CCC=C(C)C [LYCOPENE] | 36% | Active |  |  |  |  |  |  |  |  |

Second part, led by results:

| Activity [1] | Activity [2] | Activity [8] | Activity [9] | SMILES | Activity [3] | Activity [4] | Activity (Lymphocyte) | Activity [5] | Activity [6] | Activity [7] |
| --- | --- | --- | --- | --- | --- | --- | --- | --- | --- | --- |
| 12% | Active |  |  | COC(=O)/C(C)=C/C=C/C(C)=C/C=C/C=C(C)/C=C/C=C(C)/C=C/[C@]12O[C@@H](CC1(C)C)C[C@]2(C)O [DITAXIN] | 35.94 um | 28.15 um | 12.27 a.u. | 8.21 a.u. | 11.58 a.u. | 18.8 a.u. |
| 21% | Active | Active | Active | COC(=O)/C(C)=C/C=C/C=C(C)/C=C/C=C(C)/C=C/[C@@H]1C(C)=CC(=O)CC1(C)C [HETERANTHIN] | 34.13 um | 20.93 um | 6.24 a.u. | 4.4 a.u. | 10.8 a.u. | 17.02 a.u. |
